From publication PMC6448596 (Cell reports, 2019)

Legend:
[1] = test system: p53 and p21 protein levels in MV4:11 cells; test: p53/p21 induction western blot; type: cell-based, human; settings: MV4:11, 2 μM, 24 h
Method in brief: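 Treatment lasted 24 h with test compound or its negative control, at 2 μM in MV4:11 and 3 μM in Molm13. Comparators were 2 μM Nutlin-3 or 0.1% DMSO. Four million cells were PBS-washed and lysed 10 min on ice in Kischkel buffer. p53 and p21 were detected by western blot, with histone H3 as loading control.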

[2] = test system: SET-2 cells; test: Proliferation assay; type: cell-based; settings: Homo sapiens, SET-2, 72 h
Method in brief: (§1)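 CellTiter-Glo, 5,000 cells/well. Cells received 0.1% DMSO or at least five two-fold dilutions of test compound (top 50 μM, final DMSO 0.1%), in triplicate wells and ≥2 biological replicates, for 72 h at 37°C. Reagent was added after equilibration to RT, with 30 min dark incubation before luminescence. Signals were normalized to DMSO wells and GI50 obtained by curve fitting. Curve error bars are SEM.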

[3] = test system: Molm13 clones CRISPR-targeted with EGFP or p53 gRNA; test: Proliferation assay in CRISPR-targeted Molm13 clones; type: cell-based; settings: Homo sapiens, MOLM-13, 72 h, Molm13 clone 2p (p53 gRNA), 3-day treatment
[4] = test system: Molm13 cells; test: Proliferation assay; type: cell-based; settings: Homo sapiens, MOLM-13, 72 h
Method in brief: as §1

[5] = test system: THP-1 cells; test: Proliferation assay; type: cell-based; settings: Homo sapiens, THP-1, 72 h
Method in brief: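 THP-1 cells were grown in RPMI-1640 with 0.05 mM 2-mercaptoethanol and 10% FBS. Cells were plated 5,000/well with ≥5 two-fold dilutions of test compound (top 50 μM, 0.1% DMSO final), in triplicate wells with ≥2 biological replicates.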

[6] = test system: GDM-1 cells; test: Proliferation assay; type: cell-based; settings: Homo sapiens, GDM-1, 72 h
Method in brief: as §1

[7] = test system: PARP-1 cleavage in MV4:11 cells; test: Induction of PARP1 cleavage; type: cell-based, human; settings: 2 μM
Method in brief: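 MV4:11 cells were treated 1, 2, 3 or 6 days with 2 μM test compound, its negative control or 0.1% DMSO. Cleaved PARP-1 was detected by western blot, with histone H3 as loading reference.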

[8] = molecular target: T1, WDR5 (Homo sapiens, UniProt P61964); test: Western blot of endogenous WDR5 levels; type: cell-based; settings: MV4:11, 4 µM, 24 hours
[9] = test system: K562 cells; test: Proliferation assay; type: cell-based; settings: Homo sapiens, K562, 72 h
Method in brief: as §1

[10] = test system: ribosome protein gene expression in MV4:11 cells; test: RT-qPCR quantification of RPG mRNA expression; type: cell-based, human; settings: MV4:11, three days, equal concentrations (4 µM) of OICR-9429 and C6
Method in brief: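 Cells were lysed in Trizol and total RNA isolated on columns with DNase digestion. 1 μg RNA was reverse transcribed with MuLV reverse transcriptase in 20 μl, then diluted three-fold in nuclease-free water before qPCR.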

[11] = test system: protein synthesis in MV4:11 cells; test: Relative protein synthesis rates; type: cell-based, human; settings: MV4:11, 2 μM
Method in brief: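 Cycloheximide 30 min before OPP served as positive control; an OPP-free sample set background. Alexa647 signal was read by flow (≥10,000 events, doublets excluded). Biological triplicate, SEM.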

[12] = test system: MA93 cells; test: Proliferation assay; type: cell-based; settings: Homo sapiens, 72 h
Method in brief: (§2)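 CellTiter-Glo at 2,000 cells/well. MA93 Ras and MA93 FLT3/ITD were maintained in IMDM/20% FBS. Parental MA93 received IMDM/20% FBS plus 10 ng/mL human SCF, TPO, FLT3L, IL3 and IL6. Dosing used ≥5 two-fold dilutions from 50 μM top, 0.1% DMSO final, in triplicate wells with ≥2 biological replicates. Plates ran 72 h at 37°C, followed by 30 min reagent incubation at RT in the dark. GI50 came from DMSO-normalized luminescence.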

[13] = test system: MA93 Ras cells; test: Proliferation assay; type: cell-based; settings: Homo sapiens, MA9.3RAS, 72 h
Method in brief: as §2

[14] = molecular target: T1, WDR5; test: 10-mer-Thr-FAM peptide TR-FRET competition assay; type: binding; settings: Kd, corresponds to TR-FRET Ki of Table S1
[15] = test system: MV4:11 cells; test: Growth and viability time course; type: cell-based, human
[16] = test system: HL60 cells; test: Proliferation assay; type: cell-based; settings: Homo sapiens, HL-60, 72 h
Method in brief: as §1

[17] = test system: MV4:11 cells; test: Proliferation assay; type: cell-based, human; settings: MV4:11, 3 days, mean with SEM
Method in brief: as §1

[18] = test system: MONO-Mac-6 cells; test: Proliferation assay; type: cell-based; settings: Homo sapiens, MONO-MAC-6, 72 h
Method in brief: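 MONO-MAC-6 cells were maintained in RPMI with 10% FBS, non-essential amino acids and OPI supplement. CellTiter-Glo used 5,000 cells/well and ≥5 two-fold dilutions from 50 μM (0.1% DMSO final), in triplicate wells with ≥2 biological replicates, over 72 h at 37°C.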

[19] = molecular target: T1, WDR5; test: ChIP-Seq of WDR5; type: cell-based; settings: MV4:11, 2 μM, 4 h
Method in brief: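 MV4:11 cells at 10^6/ml were treated 4 h with 2 μM test compound, negative control or 0.1% DMSO. Cells were concentrated to 4 × 10^6/ml in PBS, fixed in 1% formaldehyde for 10 min at RT and quenched with 125 mM glycine. They were lysed in 1% SDS FA buffer. Sheared chromatin was diluted to 0.1% SDS and immunoprecipitated overnight at 4°C with anti-WDR5 (D9E1I or 429A) or IgG on BSA-blocked protein-A agarose. Peaks were compared by normalized average read counts.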

[20] = test system: NPM1 localisation in MV4:11 cells; test: Nucleophosmin; type: cell-based, human; settings: MV4:11, 4 μM, 3 days
Method in brief: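 Cells were cytospun onto slides (100,000 cells, 800 rpm, 3 min) and immunostained for NPM. The per-cell nucleolar-to-nucleoplasmic NPM ratio was quantified from two biological replicates (SD). One-way ANOVA with Dunnett's test versus DMSO.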

[21] = test system: NOMO-1 cells; test: Proliferation assay; type: cell-based; settings: Homo sapiens, NOMO-1, 72 h
Method in brief: as §1

- GI50 [3]: 18 µM
- GI50 [4]: 6.43 ± 0.683 µM
- GI50 [5]: > 50 µM
- WDR5 protein levels [8]: no measurable effect on WDR5 levels
- GI50 [9]: 25.4 ± 2.07 µM
- Kd [14]: ~0.0001 µM
- GI50 [16]: 14.8 ± 1.1 µM
- GI50 ([17]; Homo sapiens, MV4-11, 72 h): 2 µM
- GI50 [17]: 3.2 ± 0.213 µM
SMILES: Cc1nc(F)ccc1-c1cc(Cn2ccn(C)c2=N)cc(C(=O)NCc2ccc(Cl)c(Cl)c2)c1 [Compound C6, N-(3,4-Dichlorobenzyl)-3-(6-fluoro-2-methylpyridin-3-yl)-5-((2-imino-3-methyl-2,3-dihydro-1H-imidazol-1-yl)methyl)benzamide]
- p53 and p21 protein induction [1]: moderately induces p53
- GI50 [2]: > 50 µM
- GI50 [6]: > 50 µM
- time to detection of cleaved PARP-1 [7]: ≤ 24 h
- transcription of RPGs [10]: inhibited the transcription of RPGs
- OPP incorporation ([11]; 1 day): measurable reduction in OPP incorporation
- OPP incorporation ([11]; 6 days): roughly half of the cells in the C6-treated population incorporated OPP at levels similar to those of cells treated with CHX
- GI50 [12]: 5.04 ± 0.431 µM
- GI50 [13]: 20.8 ± 2.62 µM
- inhibition of proliferation, live cells over time ([15]; 2 μM (GI50 concentration), 1-6 days): inhibition of proliferation can be detected within a few days of treatment
- cellular viability over time ([15]; 2 μM, between 2 and 6 days of treatment): progressive decrease in cellular viability
- GI50 [18]: 31.7 ± 2.32 µM
- WDR5 binding events on chromatin [19]: robust decrease in all detectable WDR5 binding events
- NPM1 distribution, nucleolar stress [20]: redistribution of nucleophosmin (NPM1) from the nucleolus to the nucleoplasm
- GI50 [21]: > 50 µM
